We go through 6 compounds from ChEMBL document CHEMBL1152606, “Thienylhalomethylketones: Irreversible glycogen synthase kinase 3 inhibitors as useful pharmacological tools” (Bioorg Med Chem, 2009).

Activity calls are given as the source filed them. No cut-off for these calls is given here.

The target in assay [1] is T1, Glycogen synthase kinase-3 beta (Homo sapiens, UniProt P49841). The assay is described as follows: Noncompetitive inhibition of GSK3-beta by double-reciprocal plotting in presence of 15 uM ATP. The method, boiled down:
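Double-reciprocal kinetics: GS-1 varied 6.5–100 µM with inhibitor 1–2 µM at fixed 15 µM ATP; [γ-32P] filter assay, V as pmol phosphate/20 min; each point mean of three experiments.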

The target of assay [2] is T1, Glycogen synthase kinase-3 beta. The assay is described as follows: Noncompetitive inhibition of GSK3-beta by double-reciprocal plotting in presence of increasing ATP. The method, boiled down: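 Lineweaver-Burk analysis with ATP varied 6.5–100 µM and inhibitor 1–2 µM, GS-1 fixed at 15 µM; 20 min [γ-32P] incorporation into GS-1, V as pmol phosphate/20 min.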
Assay [3] has as its target Glycogen synthase kinase-3 beta (Mus musculus) (UniProt Q9WV60). The assay is described as follows: Inhibition of GSK-3-beta-mediated tau phosphorylation in mouse granule cerebellar neurons cells after 16 hrs by Western blot. The method, boiled down: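 Cerebellar granule neurons from P6 mice, plated on poly-L-lysine and grown 48 h in serum-free neurobasal/B-27 with 12.5 mM KCl; compounds 0.5–25 µM; LiCl 10 mM positive control with excess myo-inositol; lysates blotted with PHF-1 and Tau-1, normalised to β-actin, densitometry; mean of three experiments, control = 100 r.u.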

Assay [4] has as its target Glutamate NMDA receptor (Rattus norvegicus) (UniProt P35439+Q00959+Q00960+Q00961+Q62645+Q8VHN2+Q9R1M7). Put plainly: Displacement of [3H]CGP39653 from NMDA receptor in rat cerebral cortex at 10 uM. In kind it is tissue-based. Background: Displacement assays read how much labelled ligand stays bound in the presence of the test substance.
The species entered for assay [5] is Rattus norvegicus. The assay is described as follows: Displacement of [3H]cystisine from alpha-BGTX sensitive nicotinic acetylcholine receptor in rat cerebral cortex. In kind it is tissue-based. Also on record: concentration or dose not given beside the values. The following applies: concentration not given here.
Assay [6] has as its system N2a. The assay is described as follows: Induction of neurite growth in mouse Neuro2a cells at 2 uM after 16 hrs by phase-contrast photography. The class given is functional, cell-based. The method, boiled down: (§1)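 Neuro2A mouse neuroblastoma cells grown in DMEM with 10% heat-inactivated FCS, 2 mM glutamine and antibiotics; compounds added in serum-containing medium for 16 h; control received DMSO; neurite/cytoplasmic extensions scored by phase-contrast photography.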

Assay [7] can be described thus: Displacement of [3H]QNB from muscarinic receptor at 10 uM.
The species named for assay [8] is Rattus norvegicus. Put plainly: Inhibition of rat recombinant MAPK at 10 uM by liquid scintillation counting in presence of [33gammaP]ATP. The method, boiled down:
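Rat recombinant ERK42 MAP kinase expressed in E. coli; [γ33-P]ATP with MBP (0.5 mg/mL); staurosporine reference; liquid scintillation read-out; 10 µM compound.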

Assay [9] relates to 5-HT (non-selective) serotonin receptor (Rattus norvegicus). The assay is described as follows: Inhibition of [3H]serotonine binding to non-selective 5-HT serotoninergic receptor in rat cerebral cortex at 10 uM.
Assay [10] addresses T2, Alpha-2A adrenergic receptor (Rattus norvegicus) (UniProt P22909).
T2 sequence (whole entry): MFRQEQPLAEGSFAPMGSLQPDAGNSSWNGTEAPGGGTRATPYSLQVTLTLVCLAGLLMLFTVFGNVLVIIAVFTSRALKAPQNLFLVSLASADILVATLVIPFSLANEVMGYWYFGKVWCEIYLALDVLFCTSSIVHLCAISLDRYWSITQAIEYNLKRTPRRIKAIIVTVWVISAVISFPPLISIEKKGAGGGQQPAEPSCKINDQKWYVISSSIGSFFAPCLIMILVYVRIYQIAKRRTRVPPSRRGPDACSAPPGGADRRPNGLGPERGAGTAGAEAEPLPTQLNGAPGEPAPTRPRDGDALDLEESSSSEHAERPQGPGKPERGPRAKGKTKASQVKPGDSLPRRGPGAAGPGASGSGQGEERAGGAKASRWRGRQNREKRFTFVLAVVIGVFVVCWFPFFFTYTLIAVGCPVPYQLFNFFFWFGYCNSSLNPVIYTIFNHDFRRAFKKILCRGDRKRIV
The assay is described as follows: Displacement of [3H]RX821002 from alpha2 adrenoceptor in rat cerebral cortex at 10 uM. The class given is tissue-based. The method, boiled down: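 Rat cerebral cortex source; [3H]RX 821002 ligand at 0.5 nM; yohimbine as reference compound; non-selective alpha-2 site.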

The species entered for assay [11] is Bos taurus. Put plainly: Inhibition of bovine thymus p56LCK at 10 uM by liquid scintillation counting in presence of [33gammaP]ATP. The method, boiled down:
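p56lck from bovine thymus; [γ33-P]ATP with polyGT (0.5 mg/mL) substrate; staurosporine reference; liquid scintillation read-out; compounds tested at 10 µM.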

For assay [12], the species on record is Rattus norvegicus. Put plainly: Inhibition of rat CAM2 at 10 uM by liquid scintillation counting in presence of [33gammaP]ATP. The method, boiled down: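 CaM kinase II from rat brain; [γ33-P]ATP plus autocamtide-2 (5 µM); staurosporine reference; labelled autocamtide-2 counted by liquid scintillation; compounds at 10 µM.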
The species named for assay [13] is Rattus norvegicus. Put plainly: Displacement of [3H]AMPA from AMPA receptor in rat cerebral cortex at 10 uM. The class given is tissue-based.
Assay [14] addresses Insulin receptor (Homo sapiens) (UniProt P06213). Put plainly: Inhibition of human recombinant IR at 10 uM by liquid scintillation counting in presence of [33gammaP]ATP. The method, boiled down:
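Human recombinant insulin receptor kinase; [γ33-P]ATP plus poly GT (0.03 mg/mL); staurosporine reference; liquid scintillation detection; 10 µM compound.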

Assay [15] has as its target T1, Glycogen synthase kinase-3 beta. The assay is described as follows: Irreversible inhibition of GSK3-beta mediated phosphorylation measured after careful washes by liquid scintillation counting. The method, boiled down:
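His-tagged recombinant GSK-3β immobilised on nickel agarose, incubated 20 min at 37 °C with inhibitor, 15 µM ATP, [γ-32P]ATP and GS-1 in Tris/MgCl2/EGTA/EDTA pH 7.5; gel pelleted, washed three times in Tris-MgCl2 buffer, then reassayed 15 min with fresh ATP/GS-1; P81 filter scintillation; activity relative to identically handled control.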

Assay [16] concerns the target Epidermal growth factor receptor (Homo sapiens) (UniProt P00533). Put plainly: Inhibition of EGFR in human A431 at 10 uM by liquid scintillation counting in presence of [33gammaP]ATP. The method, boiled down:
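EGFR kinase from A-431 cells; substrate [γ33-P]ATP plus poly GAT (0.48 mg/mL); PD 153035 reference; product measured by liquid scintillation; compounds at 10 µM.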

The species named for assay [17] is Rattus norvegicus. Put plainly: Displacement of [3H]cystisine from alpha-BGTX insensitive nicotinic acetylcholine receptor in rat cerebral cortex at 10 uM. The class given is tissue-based.
The target of assay [18] is Dual specificity mitogen-activated protein kinase kinase 1 (Oryctolagus cuniculus) (UniProt P29678). Put plainly: Inhibition of rabbit recombinant MEK1 expressed in Escherichia coli at 10 uM by liquid scintillation counting in presence of [33gammaP]ATP. The method, boiled down:
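Rabbit recombinant MEK1 from E. coli; ATP plus unactivated MAP kinase (0.01 mg/mL) as substrate; staurosporine reference; liquid scintillation detection; 10 µM.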

The target in assay [19] is Proto-oncogene tyrosine-protein kinase Src (Homo sapiens) (UniProt P12931). Put plainly: Inhibition of Src at 10 uM.
Chain of Proto-oncogene tyrosine-protein kinase Src (Homo sapiens) (P12931 2-536 limits assumed): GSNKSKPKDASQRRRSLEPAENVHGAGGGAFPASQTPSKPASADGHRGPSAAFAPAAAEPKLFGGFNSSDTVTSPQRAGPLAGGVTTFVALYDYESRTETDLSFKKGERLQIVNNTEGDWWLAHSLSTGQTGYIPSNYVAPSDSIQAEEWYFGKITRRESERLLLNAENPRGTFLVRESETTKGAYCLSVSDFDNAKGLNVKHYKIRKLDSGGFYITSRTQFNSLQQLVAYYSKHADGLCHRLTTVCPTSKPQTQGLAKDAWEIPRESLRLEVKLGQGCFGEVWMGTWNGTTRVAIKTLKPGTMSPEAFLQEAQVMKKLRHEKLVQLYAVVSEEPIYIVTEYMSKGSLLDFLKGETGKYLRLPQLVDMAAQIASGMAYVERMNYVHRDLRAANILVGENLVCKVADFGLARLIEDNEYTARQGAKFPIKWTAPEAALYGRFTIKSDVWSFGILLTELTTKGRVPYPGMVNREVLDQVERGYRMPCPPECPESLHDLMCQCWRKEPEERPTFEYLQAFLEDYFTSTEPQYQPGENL
Assay [20] deals with Tyrosine-protein kinase ABL1 (Mus musculus) (UniProt P00520). The assay is described as follows: Inhibition of mouse recombinant Abl expressed in Escherichia coli at 10 uM by fluorescence polarization. For orientation: Polarisation of emitted light reports the rotation of a fluorescent probe.
Chain of Tyrosine-protein kinase ABL1 (Mus musculus) (P00520 whole entry): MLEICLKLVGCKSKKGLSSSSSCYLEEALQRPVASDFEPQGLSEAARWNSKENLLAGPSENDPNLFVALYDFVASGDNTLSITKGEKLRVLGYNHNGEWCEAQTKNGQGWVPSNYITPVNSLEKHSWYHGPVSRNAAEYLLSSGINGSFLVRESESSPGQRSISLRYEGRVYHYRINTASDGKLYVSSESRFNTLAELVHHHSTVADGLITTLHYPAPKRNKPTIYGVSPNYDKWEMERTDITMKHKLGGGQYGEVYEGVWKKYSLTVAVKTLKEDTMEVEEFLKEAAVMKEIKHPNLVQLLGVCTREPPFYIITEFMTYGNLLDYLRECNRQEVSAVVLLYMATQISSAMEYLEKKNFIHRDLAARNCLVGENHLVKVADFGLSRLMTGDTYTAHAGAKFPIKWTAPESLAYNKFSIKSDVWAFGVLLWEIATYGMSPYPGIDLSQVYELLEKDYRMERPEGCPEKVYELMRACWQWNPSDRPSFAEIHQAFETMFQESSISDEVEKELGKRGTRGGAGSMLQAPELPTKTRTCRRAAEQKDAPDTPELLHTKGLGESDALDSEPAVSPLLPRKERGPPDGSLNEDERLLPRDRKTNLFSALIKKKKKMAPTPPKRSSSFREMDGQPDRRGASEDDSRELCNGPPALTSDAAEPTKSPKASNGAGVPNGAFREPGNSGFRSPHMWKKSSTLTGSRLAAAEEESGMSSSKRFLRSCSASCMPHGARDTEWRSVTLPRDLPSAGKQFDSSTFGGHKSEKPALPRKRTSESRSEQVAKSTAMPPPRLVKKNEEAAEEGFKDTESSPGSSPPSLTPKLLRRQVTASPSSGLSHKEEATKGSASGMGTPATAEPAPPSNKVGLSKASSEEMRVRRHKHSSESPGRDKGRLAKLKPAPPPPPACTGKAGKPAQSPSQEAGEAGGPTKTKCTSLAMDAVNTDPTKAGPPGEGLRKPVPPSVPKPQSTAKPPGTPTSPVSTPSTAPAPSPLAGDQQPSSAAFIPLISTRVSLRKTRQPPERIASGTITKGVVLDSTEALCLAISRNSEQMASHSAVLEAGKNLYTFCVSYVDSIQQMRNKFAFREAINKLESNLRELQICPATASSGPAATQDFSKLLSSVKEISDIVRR
Assay [21] addresses D(3) dopamine receptor (Homo sapiens) (UniProt P35462). Put plainly: Displacement of [3H]spiperone from human recombinant dopamine D3 receptor expressed in CHO cells at 10 uM. The class given is cell-based. The method, boiled down:
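Human recombinant D3 receptor from CHO cells; [3H]spiperone 0.3 nM as ligand; (+)-buctaclamol reference compound.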

Assay [22] has as its target D(2) dopamine receptor (Homo sapiens) (UniProt P14416). Put plainly: Displacement of [3H]spiperone from human recombinant dopamine D2 receptor expressed in CHO cells at 10 uM. In kind it is cell-based. The method, boiled down:
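Human recombinant D2 receptor expressed in CHO cells; [3H]spiperone ligand at 0.3 nM; (+)-buctaclamol as reference compound.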

Assay [23] deals with N2a. Put plainly: Induction of neurite growth in mouse Neuro2a cells at 0.2 uM after 16 hrs by phase-contrast photography. In kind it is functional, cell-based. The method, boiled down: as §1

Chain of Glycogen synthase kinase-3 beta (Mus musculus) (Q9WV60 whole entry, looked up): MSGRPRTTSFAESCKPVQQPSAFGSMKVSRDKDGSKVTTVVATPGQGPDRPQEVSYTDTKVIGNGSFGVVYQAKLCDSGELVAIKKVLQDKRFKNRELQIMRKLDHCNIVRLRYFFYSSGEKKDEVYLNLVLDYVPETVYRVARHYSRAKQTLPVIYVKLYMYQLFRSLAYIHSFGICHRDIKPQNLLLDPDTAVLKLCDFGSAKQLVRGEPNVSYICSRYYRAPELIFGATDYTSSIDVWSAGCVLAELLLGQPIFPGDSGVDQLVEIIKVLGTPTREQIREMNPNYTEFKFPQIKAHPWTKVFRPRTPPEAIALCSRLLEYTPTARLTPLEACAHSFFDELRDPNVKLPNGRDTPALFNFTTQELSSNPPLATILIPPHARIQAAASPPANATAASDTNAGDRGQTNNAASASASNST
Chain of Dual specificity mitogen-activated protein kinase kinase 1 (Oryctolagus cuniculus) (P29678 whole entry): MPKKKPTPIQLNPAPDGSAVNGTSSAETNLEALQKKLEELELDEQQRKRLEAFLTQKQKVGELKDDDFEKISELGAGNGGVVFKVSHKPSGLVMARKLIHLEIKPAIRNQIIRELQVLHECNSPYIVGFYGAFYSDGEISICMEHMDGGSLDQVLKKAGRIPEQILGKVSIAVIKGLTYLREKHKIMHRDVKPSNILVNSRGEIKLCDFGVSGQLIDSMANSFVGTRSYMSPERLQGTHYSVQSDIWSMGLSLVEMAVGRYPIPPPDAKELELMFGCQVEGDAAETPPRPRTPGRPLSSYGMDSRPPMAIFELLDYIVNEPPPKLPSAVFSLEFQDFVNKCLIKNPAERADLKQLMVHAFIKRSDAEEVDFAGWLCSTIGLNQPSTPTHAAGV
Chain of D(3) dopamine receptor (Homo sapiens) (P35462 whole entry): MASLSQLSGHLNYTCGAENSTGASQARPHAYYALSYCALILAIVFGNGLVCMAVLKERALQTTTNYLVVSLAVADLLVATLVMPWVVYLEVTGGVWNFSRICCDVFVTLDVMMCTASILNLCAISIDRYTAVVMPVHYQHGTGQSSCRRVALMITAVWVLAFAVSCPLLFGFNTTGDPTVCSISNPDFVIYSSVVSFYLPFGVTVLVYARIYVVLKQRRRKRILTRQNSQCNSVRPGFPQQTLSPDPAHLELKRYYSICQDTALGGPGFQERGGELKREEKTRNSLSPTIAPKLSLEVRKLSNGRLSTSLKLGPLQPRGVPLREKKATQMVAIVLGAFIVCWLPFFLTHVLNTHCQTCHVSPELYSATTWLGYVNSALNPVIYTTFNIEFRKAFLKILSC
Chain of D(2) dopamine receptor (Homo sapiens) (P14416 whole entry): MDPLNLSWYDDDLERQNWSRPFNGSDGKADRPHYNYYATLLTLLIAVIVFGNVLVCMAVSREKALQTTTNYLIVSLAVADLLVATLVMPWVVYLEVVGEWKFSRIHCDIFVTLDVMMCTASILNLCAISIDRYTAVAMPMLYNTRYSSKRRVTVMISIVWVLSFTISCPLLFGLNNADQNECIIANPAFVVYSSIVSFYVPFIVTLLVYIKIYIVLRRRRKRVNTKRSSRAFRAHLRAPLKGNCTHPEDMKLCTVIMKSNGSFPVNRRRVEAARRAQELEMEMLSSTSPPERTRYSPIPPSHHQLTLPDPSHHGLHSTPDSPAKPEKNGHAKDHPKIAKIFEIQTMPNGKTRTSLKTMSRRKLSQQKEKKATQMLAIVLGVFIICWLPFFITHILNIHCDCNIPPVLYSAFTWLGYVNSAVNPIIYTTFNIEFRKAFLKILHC
Chain of Epidermal growth factor receptor (Homo sapiens) (P00533 whole entry): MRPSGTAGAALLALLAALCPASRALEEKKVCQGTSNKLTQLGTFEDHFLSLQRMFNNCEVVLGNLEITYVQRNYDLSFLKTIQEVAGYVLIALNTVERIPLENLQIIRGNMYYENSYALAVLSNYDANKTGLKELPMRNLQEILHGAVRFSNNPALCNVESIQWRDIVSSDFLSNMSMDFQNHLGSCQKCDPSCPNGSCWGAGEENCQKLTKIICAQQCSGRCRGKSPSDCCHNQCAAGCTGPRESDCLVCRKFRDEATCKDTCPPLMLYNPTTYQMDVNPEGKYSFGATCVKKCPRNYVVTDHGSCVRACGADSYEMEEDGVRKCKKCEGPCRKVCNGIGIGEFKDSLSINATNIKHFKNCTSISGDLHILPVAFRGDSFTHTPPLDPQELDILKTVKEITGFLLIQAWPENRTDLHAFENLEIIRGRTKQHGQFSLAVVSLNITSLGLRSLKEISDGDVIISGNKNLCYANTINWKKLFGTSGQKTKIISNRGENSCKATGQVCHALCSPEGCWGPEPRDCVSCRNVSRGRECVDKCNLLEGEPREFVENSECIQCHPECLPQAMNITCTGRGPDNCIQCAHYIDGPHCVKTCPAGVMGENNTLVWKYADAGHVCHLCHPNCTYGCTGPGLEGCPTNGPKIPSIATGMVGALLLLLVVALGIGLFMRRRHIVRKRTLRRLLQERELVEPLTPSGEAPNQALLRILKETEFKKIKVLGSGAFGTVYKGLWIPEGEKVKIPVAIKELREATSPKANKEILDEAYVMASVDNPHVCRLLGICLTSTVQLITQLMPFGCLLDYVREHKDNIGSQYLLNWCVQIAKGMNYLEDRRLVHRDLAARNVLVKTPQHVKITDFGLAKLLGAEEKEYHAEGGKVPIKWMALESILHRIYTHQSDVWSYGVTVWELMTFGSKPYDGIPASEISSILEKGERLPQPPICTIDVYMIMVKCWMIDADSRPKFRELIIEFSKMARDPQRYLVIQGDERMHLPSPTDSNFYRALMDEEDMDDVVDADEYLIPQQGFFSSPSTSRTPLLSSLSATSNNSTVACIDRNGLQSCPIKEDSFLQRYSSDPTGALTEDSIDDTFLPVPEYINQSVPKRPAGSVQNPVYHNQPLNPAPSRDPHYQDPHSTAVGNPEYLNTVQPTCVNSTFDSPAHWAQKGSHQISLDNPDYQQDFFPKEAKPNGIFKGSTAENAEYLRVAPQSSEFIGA
T1 sequence (P49841 whole entry, looked up): as the sequence (Q9WV60 whole entry, looked up) above, with P390T, A392T, T400A, A402T counted along it

With `O=C(CCl)c1c(Br)sc(Cl)c1Cl`, the inhibition entry in [1] and in assay [2] was “Active” in each case. In addition, the outcome in assay [3], in [6] and in assay [15] was Active. Besides, the inhibition in [4] is 13%; in assay [5] it was under 10%; in [7], under 10%; in assay [8] it was under 10%; in assay [9], under 10%; in [10], under 10%. Besides, the inhibition in assay [11] was 33%; in [12] it was under 10%; in [13], under 10%; in [14], under 10%; in assay [16], under 10%; in assay [17], under 10%. Further, the inhibition is under 10% in assay [18]; 26% in assay [19]; under 10% in assay [20]; under 10% in assay [21]; 31% in [22].

For `O=C(CCl)c1ccc(Cl)s1`, the outcome in assay [3] was Active. Moreover, the inhibition in assay [4], in assay [5], in assay [7], in [8], in assay [9] and in [10] was under 10% in each case. Moreover, the inhibition in assay [11] was under 10%; in assay [12], under 10%; in assay [13], 17%; in assay [14], under 10%; in [16] it was under 10%; in assay [17] it was under 10%. Also, the inhibition in assay [18], in assay [19], in assay [20], in [21] and in assay [22] was under 10% each time.

Regarding `O=C(CCl)c1csc(C(=O)CCl)c1`, the inhibition entry in assay [1] and in assay [2] was “Active” in each case. In addition, the outcome in assay [3] and in [23] was Active. The inhibition in [4] was under 10%; in [5] it was under 10%; in [7], under 10%; in assay [8], under 10%; in assay [9], under 10%; in assay [10] it was 10%. In addition, the inhibition was 49% in assay [11]; 21% in assay [12]; 25% in assay [13]; 12% in assay [14]; 16% in assay [16]; under 10% in [17]. Also, the inhibition was under 10% in assay [18]; 94% in assay [19]; under 10% in assay [20]; under 10% in assay [21]; under 10% in assay [22].

`O=C(CCl)c1cc(Br)c(Br)s1`: the inhibition in assay [4], in assay [5], in [7], in [8], in assay [9] and in assay [10] was under 10% in each case. The inhibition in assay [11], in [12], in assay [13], in assay [14], in assay [16] and in assay [17] was under 10% throughout. Further, the inhibition was under 10% in assay [18]; 69% in assay [19]; under 10% in assay [20]; under 10% in [21]; under 10% in [22]. In assay [15], the result was Active.

Regarding `O=C(CCl)c1cscc1Cl`, the result in [3] was Active. In addition, the inhibition in assay [4] was 16%; in [5], under 10%; in assay [7] it was under 10%; in assay [8], under 10%; in assay [9], under 10%; in [10], under 10%. Further, the inhibition in assay [11] was 31%; in assay [12] it was under 10%; in assay [13], under 10%; in assay [14], under 10%; in assay [16] it was under 10%; in assay [17], under 10%. Besides, the inhibition was under 10% in assay [18]; 24% in [19]; under 10% in assay [20]; under 10% in assay [21]; 13% in assay [22].

Take `O=C(CCl)c1ccc(Br)s1`: the result in assay [3] was Active. Moreover, the inhibition in [4], in assay [5], in [7], in [8], in assay [9] and in assay [10] was under 10% throughout. Further, the inhibition was under 10% in assay [11]; 16% in assay [12]; under 10% in assay [13]; under 10% in [14]; under 10% in [16]; under 10% in [17]. Moreover, the inhibition is under 10% in assay [18]; 19% in assay [19]; under 10% in assay [20]; under 10% in assay [21]; under 10% in [22].

The term inhibition denotes how much of the control response was suppressed.
